{"data": "Results gathered from unrelated publications", "target": "Serine/threonine-protein kinase PAK 2 (PAK2, Homo sapiens, UniProt Q13177)", "note": "Each line is one published result; the experiments were not run side by side."}
{"Compound": "C#Cc1n[nH]c2c(-c3cn([C@@H](C)c4ccccc4)c(=O)[nH]c3=O)cc(F)cc12", "assay": "enzyme activity, inhibitor", "setting": "0.1 µM", "measurement": "inhibition", "result": "1.7%"}
{"Compound": "Nc1ncc(-c2nc(N3CCOCC3)nc(N3CCOCC3)n2)c(C(F)F)n1", "assay": "binding, competition with immobilised ligand", "setting": "10 µM", "measurement": "remaining binding", "result": "58%"}
{"Compound": "Cn1cncc1[C@](O)(COc1ccc(C#N)cc1-c1ccc(OC(F)(F)F)cc1)c1ccc(C#N)cc1", "assay": "cell-free assay, competition with immobilised ligand", "setting": "1 µM", "measurement": "remaining binding", "result": "93%"}
{"Compound": "C#Cc1n[nH]c2c(-c3cn(C(C)c4ccccn4)c(=O)[nH]c3=O)cc(F)cc12 (stereo not drawn)", "assay": "enzyme activity, inhibitor", "setting": "1 µM", "measurement": "inhibition", "result": "-6.9%"}
{"Compound": "COc1ncccc1-c1cnn2ccc(N3CCN(C(=O)OC(C)C)CC3)nc12", "assay": "binding, competition with immobilised ligand", "setting": "1 µM", "measurement": "remaining binding", "result": "100%"}
{"Compound": "Cn1cc(-c2cc(F)cc(N3CCn4c(cc5c4CCCC5)C3=O)c2CO)cc(Nc2ccc(N3CCN(C4COC4)CC3)cn2)c1=O", "assay": "enzyme activity, inhibitor", "setting": "0.1 µM", "measurement": "inhibition", "result": "11%"}
{"Compound": "O=c1[nH]c2ccccc2n1C1CCN(Cc2ccc(-c3[nH]c4cc5ncnc5cc4nc3-c3ccccc3)cc2)CC1", "assay": "cell-free assay", "setting": "0.5 µM", "measurement": "remaining signal", "result": "99.2%"}
{"Compound": "Cn1cc(-c2cccc(N3CCc4c(sc5c4CC(C)(C)C5)C3=O)c2CO)cc(Nc2ccncn2)c1=O", "assay": "enzyme activity, inhibitor", "setting": "1 µM", "measurement": "inhibition", "result": "6%"}
{"Compound": "COc1cc(Nc2ncc(F)c(Nc3ccc4c(n3)NC(=O)C(C)(C)O4)n2)cc(OC)c1OC", "assay": "binding, competition with immobilised ligand", "setting": "10 µM", "measurement": "inhibition", "result": "64%"}
